Reference: ChEMBL document CHEMBL4038305, “Benzoxaborole Antimalarial Agents. Part 5. Lead Optimization of Novel Amide Pyrazinyloxy Benzoxaboroles and Identification of a Preclinical Candidate” (J Med Chem, 2017)

What was measured:
[1] = Terminal half life in CD1 mouse at 5 mg/kg, po via gavage by HPLC/MS analysis; type: ADME, organism-based; conditions: in vivo, read-out: beta t1/2 (converted)
Procedure, shortened: (§1)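 Female CD-1 mice, male SD rats or beagle dogs given 5 mg/kg by iv injection or oral gavage. Formulation was PEG300/propylene glycol/water 55/25/20, pH 6. Blood samples analysed by HPLC–MS/MS; parameters include AUC0-inf extrapolated to infinity and terminal half-life.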

[2] = Tmax in CD1 mouse plasma at 5 mg/kg, po via gavage by HPLC/MS analysis; type: ADME, organism-based; procedure, shortened: as §1
[3] = Oral bioavailability in CD1 mouse at 5 mg/kg by HPLC/MS analysis; type: ADME, organism-based; conditions: in vivo; procedure, shortened: as §1
[4] = AUC (0 to infinity) in CD1 mouse at 5 mg/kg, po via gavage by HPLC/MS analysis; type: ADME, organism-based; set-up: dose 5 mg/kg, time infinity, route oral; conditions: in vivo
[5] = AUC (0 to infinity) in CD1 mouse at 5 mg/kg, iv by HPLC/MS analysis; type: ADME, organism-based; set-up: dose 5 mg/kg, time infinity, route intravenous; conditions: in vivo
[6] = Cmax in CD1 mouse plasma at 5 mg/kg, po via gavage by HPLC/MS analysis; type: ADME, organism-based; set-up: dose 5 mg/kg, route oral
Procedure, shortened: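 Female CD-1 mice, male SD rats and beagle dogs received 5 mg/kg either iv or by oral gavage. Vehicle was PEG 300/propylene glycol/water (55/25/20, pH 6). Blood was sampled and drug measured by HPLC-MS/MS.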

[7] = tested on: Plasmodium berghei; assay: Antimalarial activity against Plasmodium berghei infected in Swiss Webster mouse assessed as mouse survival rate at 200 mg/kg administered once daily via oral gavage for 4 consecutive days beginning 1 hr after infection measured on day 9 post infection relative to control; type: functional
Procedure, shortened: (§2)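 P. berghei-infected erythrocytes taken from a previously infected mouse were injected intraperitoneally. Oral dosing, once daily for 4 consecutive days, began 1 h after infection, in polyethylene glycol 300/propylene glycol/water (55/25/20 by weight). Chloroquine at 30 mg/kg was the positive control, with a vehicle-only group. Percent survival was recorded daily from day 4 to day 20.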

[8] = tested on: Plasmodium berghei; assay: Antimalarial activity against Plasmodium berghei infected in Swiss Webster mouse assessed as mouse survival rate at 200 mg/kg administered once daily via oral gavage for 4 consecutive days beginning 1 hr after infection measured on day 10 post infection relative to control; type: functional; procedure, shortened: as §2
[9] = tested on: Plasmodium berghei; assay: Antimalarial activity against Plasmodium berghei infected in Swiss Webster mouse assessed as mouse survival rate at 200 mg/kg administered once daily via oral gavage for 4 consecutive days beginning 1 hr after infection measured on day 4 post infection relative to control; type: functional; procedure, shortened: as §2
[10] = tested on: Plasmodium berghei; assay: Antimalarial activity against Plasmodium berghei infected in Swiss Webster mouse assessed as mouse survival rate at 200 mg/kg administered once daily via oral gavage for 4 consecutive days beginning 1 hr after infection measured on day 8 post infection relative to control; type: functional; procedure, shortened: as §2
[11] = tested on: Plasmodium berghei; assay: Antimalarial activity against Plasmodium berghei infected in Swiss Webster mouse assessed as mouse survival rate at 200 mg/kg administered once daily via oral gavage for 4 consecutive days beginning 1 hr after infection measured on day 5 post infection relative to control; type: functional; procedure, shortened: as §2
[12] = tested on: Plasmodium berghei; assay: Antimalarial activity against Plasmodium berghei infected in Swiss Webster mouse assessed as mouse survival rate at 200 mg/kg administered once daily via oral gavage for 4 consecutive days beginning 1 hr after infection measured on day 7 post infection relative to control; type: functional; procedure, shortened: as §2
[13] = tested on: Plasmodium berghei; assay: Antimalarial activity against Plasmodium berghei infected in Swiss Webster mouse assessed as mouse survival rate at 200 mg/kg administered once daily via oral gavage for 4 consecutive days beginning 1 hr after infection measured from day 16 to day 19 post infection relative to control; type: functional; procedure, shortened: as §2
[14] = tested on: Plasmodium berghei; assay: Antimalarial activity against Plasmodium berghei infected in Swiss Webster mouse assessed as mouse survival rate at 200 mg/kg administered once daily via oral gavage for 4 consecutive days beginning 1 hr after infection measured on day 13 post infection relative to control; type: functional; procedure, shortened: as §2
[15] = tested on: Plasmodium berghei; assay: Antimalarial activity against Plasmodium berghei infected in Swiss Webster mouse assessed as mouse survival rate at 200 mg/kg administered once daily via oral gavage for 4 consecutive days beginning 1 hr after infection measured on day 12 post infection relative to control; type: functional; procedure, shortened: as §2
[16] = tested on: Plasmodium berghei; assay: Antimalarial activity against Plasmodium berghei infected in Swiss Webster mouse assessed as mouse survival rate at 11 mg/kg administered once daily via oral gavage for 4 consecutive days beginning 1 hr after infection measured on day 9 post infection relative to control; type: functional; procedure, shortened: as §2
[17] = tested on: Plasmodium berghei; assay: Antimalarial activity against Plasmodium berghei infected in Swiss Webster mouse assessed as mouse survival rate at 200 mg/kg administered once daily via oral gavage for 4 consecutive days beginning 1 hr after infection measured on day 20 post infection relative to control; type: functional; procedure, shortened: as §2
[18] = tested on: Plasmodium berghei; assay: Antimalarial activity against Plasmodium berghei infected in Swiss Webster mouse assessed as mouse survival rate at 200 mg/kg administered once daily via oral gavage for 4 consecutive days beginning 1 hr after infection measured on day 14 post infection relative to control; type: functional; procedure, shortened: as §2
[19] = tested on: Plasmodium berghei; assay: Antimalarial activity against Plasmodium berghei infected in Swiss Webster mouse assessed as mouse survival rate at 1.1 mg/kg administered once daily via oral gavage for 4 consecutive days beginning 1 hr after infection measured on day 5 post infection relative to control; type: functional
Procedure, shortened: (§3)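 Mice given an intraperitoneal injection of P. berghei-infected erythrocytes taken from a previously infected animal. Oral dosing once daily for 4 consecutive days, starting 1 h after infection. Vehicle: polyethylene glycol 300/propylene glycol/water (weight ratio 55/25/20). Percent survival recorded daily from day 4 to day 20. Chloroquine 30 mg/kg and vehicle-only groups served as controls.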

[20] = tested on: Plasmodium berghei; assay: Antimalarial activity against Plasmodium berghei infected in Swiss Webster mouse assessed as mouse survival rate at 200 mg/kg administered once daily via oral gavage for 4 consecutive days beginning 1 hr after infection measured on day 11 post infection relative to control; type: functional; procedure, shortened: as §2
[21] = tested on: Plasmodium berghei; assay: Antimalarial activity against Plasmodium berghei infected in Swiss Webster mouse assessed as mouse survival rate at 100 mg/kg administered once daily via oral gavage for 4 consecutive days beginning 1 hr after infection measured on day 20 post infection relative to control; type: functional; procedure, shortened: as §3
[22] = tested on: Plasmodium berghei; assay: Antimalarial activity against Plasmodium berghei infected in Swiss Webster mouse assessed as mouse survival rate at 100 mg/kg administered once daily via oral gavage for 4 consecutive days beginning 1 hr after infection measured on day 16 post infection relative to control; type: functional; procedure, shortened: as §3
[23] = tested on: Plasmodium berghei; assay: Antimalarial activity against Plasmodium berghei infected in Swiss Webster mouse assessed as mouse survival rate at 200 mg/kg administered once daily via oral gavage for 4 consecutive days beginning 1 hr after infection measured on day 15 post infection relative to control; type: functional; procedure, shortened: as §2
[24] = tested on: Plasmodium berghei; assay: Antimalarial activity against Plasmodium berghei infected in Swiss Webster mouse assessed as mouse survival rate at 100 mg/kg administered once daily via oral gavage for 4 consecutive days beginning 1 hr after infection measured on day 15 post infection relative to control; type: functional; procedure, shortened: as §3
[25] = tested on: Plasmodium berghei; assay: Antimalarial activity against Plasmodium berghei infected in Swiss Webster mouse assessed as mouse survival rate at 100 mg/kg administered once daily via oral gavage for 4 consecutive days beginning 1 hr after infection measured on day 17 post infection relative to control; type: functional; procedure, shortened: as §3
[26] = tested on: Plasmodium falciparum; assay: Antimalarial activity against Plasmodium falciparum 3D7 0087/N9 infected in NOD/SCID IL2R gamma null mouse assessed as compound concentration in whole blood require to reduce parasitemia in peripheral blood administered once daily via oral gavage for 4 consecutive days measured on day 7 post infection; type: functional
[27] = tested on: Plasmodium berghei; assay: Antimalarial activity against Plasmodium berghei infected in Swiss Webster mouse assessed as mouse survival rate at 100 mg/kg administered once daily via oral gavage for 4 consecutive days beginning 1 hr after infection measured from day 16 to day 19 post infection relative to control; type: functional; procedure, shortened: as §3

Compound	half-life [1] [h]	Tmax [2] [h]	bioavailability [3] [%]	AUC(0-inf) [4] [ng·h/mL]	AUC(0-inf) [5] [ng·h/mL]	Cmax [6] [ng/mL]	survival at 200 mg/kg [7] [%]	survival at 200 mg/kg [8] [%]	survival at 200 mg/kg [9] [%]	survival at 200 mg/kg [10] [%]	survival at 200 mg/kg [11] [%]	survival at 200 mg/kg [12] [%]	survival at 200 mg/kg [13] [%]	survival at 200 mg/kg [14] [%]	survival at 200 mg/kg [15] [%]	survival at 200 mg/kg [17] [%]	survival at 200 mg/kg [18] [%]	survival at 200 mg/kg [20] [%]	survival at 200 mg/kg [23] [%]	survival at 100 mg/kg [24] [%]	further results
Cc1c(Oc2cnc(C(=O)N[C@@H](CO)CC(F)(F)F)cn2)ccc2c1B(O)OC2	3	1	64	13400	21000	2100	–	–	–	–	–	–	–	–	–	–	–	–	–	–	–
Cc1c(Oc2cnc(C(=O)NC(C)CO)cn2)ccc2c1B(O)OC2 (stereo not drawn)	2.7	1	85	33000	39000	3800	–	–	–	–	–	–	–	–	–	–	–	–	–	–	–
Cc1c(Oc2cnc(C(=O)NCCO)cn2)ccc2c1B(O)OC2	3	1	94	29600	31400	4300	80	0	100	80	100	100	–	–	–	–	–	–	–	–	–
Cc1c(Oc2cnc(C(=O)N3CC(O)(C(C)C)C3)cn2)ccc2c1B(O)OC2	–	–	–	–	–	–	100	100	100	100	100	100	100	100	100	100	100	100	100	100	survival at 11 mg/kg [16]: 60%; survival at 1.1 mg/kg [19]: 100%; survival at 100 mg/kg [21]: 80%; survival at 100 mg/kg [22]: 100%; survival at 100 mg/kg [25]: 100%
Cc1c(Oc2cnc(C(=O)N3CC(C)(O)C3)cn2)ccc2c1B(O)OC2	6.8	0.5	101	20700	20500	3900	–	–	–	–	–	–	–	–	–	–	–	–	–	60	survival at 11 mg/kg [16]: 0%; AUCED90 [26]: 1.4 µg.hr/ml/day; survival at 100 mg/kg [22]: 60%; survival at 100 mg/kg [25]: 0%
CCC[C@H](CO)NC(=O)c1cnc(Oc2ccc3c(c2C)B(O)OC3)cn1	4.5	0.5	103	21600	20500	4000	100	100	100	100	100	100	100	100	100	100	100	100	100	–	AUCED90 [26]: 7.45 µg.hr/ml/day
Cc1c(Oc2cnc(C(=O)N3CC(O)(C(F)(F)F)C3)cn2)ccc2c1B(O)OC2	–	–	–	–	–	–	–	–	–	–	–	–	–	–	–	–	–	–	–	100	survival at 1.1 mg/kg [19]: 100%; survival at 100 mg/kg [21]: 100%; survival at 100 mg/kg [27]: 100%
CCCC1(O)CN(C(=O)c2cnc(Oc3ccc4c(c3C)B(O)OC4)cn2)C1	–	–	–	–	–	–	100	100	100	100	100	100	–	100	100	0	100	100	100	80	survival at 11 mg/kg [16]: 0%; survival at 100 mg/kg [21]: 0%; survival at 100 mg/kg [27]: 20%
CCC1(O)CN(C(=O)c2cnc(Oc3ccc4c(c3C)B(O)OC4)cn2)C1	–	–	–	–	–	–	100	100	100	100	100	100	80	100	100	80	100	100	100	–	AUCED90 [26]: 1.6 µg.hr/ml/day
